In the library only some 2.3% were active in any assay of this set; here they are far more common.
PAFAH2 inh: PAFAH2 (human) inhibition; AID 492956; inhibition, % at 3.39 µM; recombinant PAFAH2, FP-rhodamine activity probe, fluorescence polarization; Q99487; 0.99% of 340,000 active;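 active = inhibition above the mean over all tested compounds plus 3 SD, cut at about 30% in these data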;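 also: inhibitors block probe labeling of enzyme so polarization drops; 0% = enzyme with DMSO and 100% = wells lacking PAFAH2 protein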
TDP2 inh: blocks human TDP2 phosphodiesterase activity; 0.34% of 370,000 active; recombinant TDP2, T5PNP hydrolysis, p-nitrophenol absorbance 415 nm; O95551; inhibition, % at 12.8 µM;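 active = inhibition above the mean of all tested compounds plus 3 SD, set per campaign, cut at about 25% in these data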;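 also: 0% = DMSO with enzyme and 100% = buffer with substrate but no TDP2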
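Assay system: recombinant human TDP2 / Reagent: T5PNP substrate at 5 mM, a TopII-DNA adduct mimic / Measured by: epi absorbance from released p-nitrophenol / Evaluation: % inhibition relative to enzyme-containing and enzyme-free wells / Control set: enzyme-free and DMSO wells / Replicates: each compound tested once, singlicate / Schedule: enzyme reaction with compound for 2 h at 37 °C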
Apaf1 inhib: blocks human Apaf-1 apoptosome activity; O14727; 0.71% of 330,000 active; AID 489030; reconstituted apoptosome caspase-3 activity, DEVD-Rh110 fluorescence; inhibition, % at 20 µM; active = inhibition of at least 40% at 20 µM;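 also: plate controls were DMSO wells for no effect and DEVD-CHO caspase inhibitor wells for full effect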
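Medium: Hepes buffer, pH 7.5 / System: biochemical Apaf-1 apoptosome reconstitution / Measured by: Rh110 fluorescence, excitation 480 nm, emission 540 nm / Times: compound with Apaf-1, dATP, procaspase-3 30 min, then 50 min reaction, room temperature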
PAFAH1B2 inh: inhibitors of human PAFAH1B2; AID 492953; 1.2% of 340,000 active; inhibition, % at 3.39 µM; recombinant PAFAH1B2, FP-rhodamine activity probe, fluorescence polarization;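 active = inhibition above the mean of all tested compounds plus 3 SD, cut at about 24% in these data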;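 also: 0% = enzyme with DMSO and 100% = wells lacking PAFAH1B2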
Target sequence (P68402 whole entry, looked up): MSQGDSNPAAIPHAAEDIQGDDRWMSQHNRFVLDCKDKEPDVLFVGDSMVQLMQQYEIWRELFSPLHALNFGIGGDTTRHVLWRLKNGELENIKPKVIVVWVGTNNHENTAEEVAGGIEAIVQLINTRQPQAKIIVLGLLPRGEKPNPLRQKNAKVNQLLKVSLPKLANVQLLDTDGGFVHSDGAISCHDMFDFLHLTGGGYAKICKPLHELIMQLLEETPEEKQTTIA
PAFAH1B3 FP inh: PAFAH1B3 (human) inhibition; 0.28% of 340,000 active; Q15102; inhibition, % at 3.39 µM; recombinant PAFAH1B3, FP-rhodamine probe, fluorescence polarization;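 active = inhibition above the screen-wide average of all tested compounds plus 3 SD, cut at about 25% in these data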;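 also: 0% = enzyme with DMSO only and 100% = wells lacking PAFAH1B3 protein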
Target sequence (Q15102 whole entry, looked up): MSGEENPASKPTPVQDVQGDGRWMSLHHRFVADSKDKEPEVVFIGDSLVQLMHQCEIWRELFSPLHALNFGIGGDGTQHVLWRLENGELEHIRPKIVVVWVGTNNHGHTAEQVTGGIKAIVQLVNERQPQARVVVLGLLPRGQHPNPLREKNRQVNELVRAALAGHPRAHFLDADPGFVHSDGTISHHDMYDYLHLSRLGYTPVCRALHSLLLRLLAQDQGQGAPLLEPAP
TDP2 confirm: human TDP2 inhibition, confirmation; shares compounds with TDP2 inh; recombinant human TDP2, absorbance read-out; inhibition, % at 12.8 µM; 22% of 1,100 active; AID 743263; in the data active = inhibition above about 25%;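 also: 0% = vehicle with enzyme and 100% = no enzyme buffer only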
* hit, by the source's call; / = no result shown.

SMILES	PAFAH2 inh	TDP2 inh	Apaf1 inhib	PAFAH1B2 inh	PAFAH1B3 FP inh	TDP2 confirm
COc1ccc(/C=C2/C(=O)N(c3ccccc3)N=C2C)cc1Br	6.4	70.1*	86.9*	5.2	2.0	27.3*
COc1cc(N)c2ncccc2c1SC	/	44.7*	/	/	/	3.0
CCN(CC)S(=O)(=O)c1ccc2c(c1)nc(CCC(=O)OCc1c(C)noc1C)n2C	9.8	-6.5	16.6	-1.4	1.7	/
CC(C)CN(C(=O)CCc1ccccc1Cl)c1c(N)n(Cc2ccccc2)c(=O)[nH]c1=O	7.4	27.2*	15.7	0.2	2.4	-5.3
CC(C(=O)NCCS(=O)(=O)c1ccc(Cl)cc1)S(=O)(=O)c1ccc(Cl)cc1 (stereo unspecified)	4.7	-4.8	-1.1	14.2	9.4	/
COc1ccccc1N1CCN(C(=O)c2cc3cc(F)ccc3[nH]2)CC1	3.1	-10.7	15.0	0.3	-3.6	/
NC(=O)C1CCCN(CC(O)COCc2ccc(Cl)cc2)C1 (stereo unspecified)	-2.3	28.4*	1.3	5.1	2.8	2.0
N#Cc1ccc(OC[C@@H](O)CN2CCC(C(O)(c3ccccc3)c3ccccc3)CC2)cc1F	/	1.6	/	/	/	/
Cc1ccc(NC(=O)COC(=O)CCC(=O)c2cccs2)cc1S(=O)(=O)N1CCOCC1	-1.1	-7.0	22.6	4.8	9.1	/
O=C(COC(=O)c1ccc([N+](=O)[O-])s1)Nc1ccccc1	81.1*	49.8*	23.6	10.0	34.0*	22.2
O=C(Nc1ccc(N2CCOCC2)cc1)c1ccc2nc(-c3ccco3)c(-c3ccco3)nc2c1	0.5	-4.4	15.2	-0.1	-1.6	/
N#C/C(=C\c1ccc2c(c1)OCO2)C(N)=S	/	-4.1	-17.2	/	/	/
CC(C)C[C@@H]1COc2cc(Br)ccc2S(=O)(=O)N1Cc1cn(Cc2ccccc2)nn1	/	-0.6	/	/	/	/
COc1ccc(CNCCCC(=O)Nc2c(Cl)ccc(C)c2Cl)cc1OC	-6.2	29.5*	0.6	0.1	2.4	8.2
COc1ccc(NC(=O)c2cc(-c3ccc(C)c(C)c3O)n[nH]2)cc1Cl	-26.3	74.8*	16.0	-1.5	-1.1	2.1
Cc1cc(/C=N/n2cnnc2)c(C)n1-c1ccc(Cl)cc1	9.6	-10.0	2.5	-0.3	-0.5	/
Cc1nc2cc(NC(=O)N(C)c3ccc4ccccc4c3)ccc2o1	2.3	43.9*	-2.1	5.9	12.9	-4.5
Cc1[nH][nH]c(=O)c1C(c1c(C)[nH][nH]c1=O)c1cn(Cc2ccc(Cl)c(Cl)c2)c2ccccc12	8.8	44.1*	/	14.4	19.3	27.1*
O=C(COC(=O)c1ccco1)NCCNC(=O)COC(=O)c1ccco1	-5.3	-0.5	11.4	-4.4	8.2	/
Cc1nnc(N/N=C/c2ccc([N+](=O)[O-])cc2)n1N	-6.0	55.1*	-32.0	0.0	3.8	0.1
CCCOc1ccc(N)cc1N	8.3	29.5*	91.0*	7.7	15.3	21.8
CC(=O)N1CCCN(S(=O)(=O)c2ccc3c(c2)c(=O)n(C)c(=O)n3C)CC1	/	3.1	/	/	/	/
O=C(COC(=O)C1CCC1)Nc1cccc(S(=O)(=O)N2CCOCC2)c1	9.5	-4.6	5.2	3.1	-3.1	/
CN1CCN(c2ccc(NC(=O)c3ccc(Oc4ccccc4)cc3)cc2)CC1	0.3	7.7	17.4	6.1	-0.3	/
CN(C1=C(N2CCCCC2)C(=O)c2ccccc2C1=O)c1ccccc1	10.5	35.0*	26.7	6.7	17.2	1.6
SMILES	PAFAH2 inh	TDP2 inh	Apaf1 inhib	PAFAH1B2 inh	PAFAH1B3 FP inh	TDP2 confirm
COc1cc(N)c2ncccc2c1Br	9.2	76.2*	/	1.5	11.2	50.7*
N/C(=N\N=Cc1ccc2c(c1)OCO2)NN=Cc1ccc2c(c1)OCO2	1.8	44.0*	/	5.1	11.3	-6.8
O=C1CN(C(=O)C2CCCCC2)C=CN1CCc1ccccc1Br	/	0.6	/	/	/	/
C=CCN1[C@H](CC(C)C)COc2cc(F)ccc2S1(=O)=O	/	-2.1	/	/	/	/
CCN(CC)S(=O)(=O)c1ccc(N2CCN(S(=O)(=O)c3ccccc3)CC2)nc1	0.6	24.5*	7.2	1.3	7.3	2.2
COc1cc(/C=C/c2[nH]c(=O)[nH]c(=O)c2[N+](=O)[O-])cc([N+](=O)[O-])c1O	0.9	31.1*	10.0	5.9	6.1	10.7

Screening data deposited in PubChem BioAssay by several laboratories.
